Experimental data reported in PMC9306447 (Clinical Cancer Research, 2022).
“And” between values parts separate entries of the source, which are not always exact repeats. Identical values can stand only once. Like-named read-outs stand apart in the source and are kept apart here.

How the values were obtained:
[1] = Fraction unbound in brain tumor tissue by equilibrium dialysis; type: in vitro ADME, human; details: for Fraction unbound EN: enhancing tumor tissue; for Fraction unbound NE: nonenhancing tumor tissue
Summary of the method: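 Patients with brain metastasis or recurrent glioblastoma took the test compound orally for 10 days: 750 mg/day fasted or 450 mg/day with food. Tumor was resected 2 to 4, 6 to 8 or 23 to 25 h after the 10th dose. Regions were gadolinium-enhancing or, for glioblastoma, also nonenhancing, defined by preoperative MRI and intraoperative neuronavigation. Fraction unbound was measured by equilibrium dialysis, with total drug by LC-MS/MS.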

[2] = tested on: ALK(+) NSCLC brain metastases; details: ASCEND-1, cited from earlier work
[3] = Clinical safety, adverse events graded by CTCAE; type: in vivo, human; details: 10 patients
[4] = Steady-state plasma PK of total and unbound ceritinib; type: in vivo, human; details: for Css,max / Tss,max: plasma
[5] = Ceritinib concentrations in brain tumor and CSF and extent of CNS penetration; type: in vivo, human; details: for Total drug tumor conc. EN / Unbound drug tumor conc. EN: enhancing tumor; for Total drug tumor conc. NE / Unbound drug tumor conc. NE: nonenhancing tumor
human plasma proteins = assay: Fraction unbound in plasma by equilibrium dialysis; type: in vitro ADME; details: patient plasma; median and range
Summary of the method: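 Patient plasma came from subjects dosed orally with the test compound for 10 days (750 mg/day fasted or 450 mg/day fed). Blood was sampled on day 9 and intraoperatively, centrifuged at 4°C, 1,500 g for 10 min, and the plasma stored at −80°C. Fraction unbound was measured by equilibrium dialysis; unbound concentration is total concentration (LC-MS/MS) times fraction unbound.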

[6] = daily dose; cited from earlier work
IGF1R = details: read-out: biochemical IC50; cited from earlier work
[7] = tested on: ALK(+) NSCLC with brain metastases; details: across all four arms of ASCEND-7; cited from earlier work
FAK = details: read-out: biochemical IC50; cited from earlier work
[8] = individual patients 7, 9, 13 (resection 6–8 h)
[9] = individual patients 8, 14 (resection 23–25 h)
[10] = median (range given) of patients
[11] = total ceritinib, arithmetic mean of 10 patients (750 or 450 mg/day)
[12] = total ceritinib, geometric mean of 10 patients (750 or 450 mg/day)
[13] = unbound ceritinib, arithmetic mean of 10 patients (750 or 450 mg/day)
[14] = unbound ceritinib, geometric mean of 10 patients (750 or 450 mg/day)
[15] = mean of patients, all time points
[16] = median of patients, all time points
[17] = individual patients 7, 9, 13, 6–8 h after 10th dose, 450 mg/day
[18] = individual patients 8, 14, 23–25 h after 10th dose, 450 mg/day
[19] = individual patients 5, 11, 2–4 h after 10th dose, 450 mg/day

SMILES: Cc1cc(Nc2ncc(Cl)c(Nc3ccccc3S(=O)(=O)C(C)C)n2)c(OC(C)C)cc1C1CCNCC1 [ceritinib, 5-chloro-N2-(2-isopropoxy-5-methyl-4-(piperidin-4-yl)phenyl)-N4-(2-(isopropylsufonyl)phenyl)pyrimidine-2,4-diamine]
- Fraction unbound EN ([1]; individual patients 1, 2, 3, 5, 11 (resection 2–4 h)): 1.618% and 0.039% and 0.047% and 0.056%
- Fraction unbound EN [1, 8]: 0.006% and 0.153% and 0.030%
- Fraction unbound EN [1, 9]: 0.298% and 0.144%
- Fraction unbound EN [1, 10]: 0.006%–1.6% and 0.051%
- Fraction unbound NE ([1]; individual patients 5, 11 (resection 2–4 h)): 0.045% and 0.006%
- Fraction unbound NE [1, 8]: 0.006% and 0.163% and 0.030%
- Fraction unbound NE [1, 9]: 0.090% and 0.213%
- Fraction unbound NE [1, 10]: 0.045% and 0.006%–0.21%
- fraction unbound in the tumor relative to the median value ([1]; patient 1, breast cancer brain metastasis): approximately 30 fold
- intracranial disease control rate ([2]; ALKi-naïve patients (15/19)): 78.9%
- intracranial disease control rate ([2]; ALKi-pretreated patients (49/75)): 65.3%
- tolerability of presurgical ceritinib ([3]; 10-day presurgical course): well tolerated
- severity of toxicities at least possibly related to ceritinib ([3]; CTCAE 4.0): minor (CTCAE 4.0 grades 1 and 2)
- Css,max [4, 11]: 1.279 µmol/L
- Tss,max [4, 11]: 6.1 h
- Css,max [4, 12]: 1.230 µmol/L
- Tss,max [4, 12]: 5.9 h
- CL/F [4, 11]: 42.5 L/h
- fluctuation between steady-state peak and trough plasma concentrations ([4]; total ceritinib, geometric mean): 1.4 fold
- CL/F ([4]; total ceritinib, individual patients 1-3 (brain metastases), 750 mg/day fasted): 29.8 L/h and 66.9 L/h and 54.6 L/h
- CL/F ([4]; total ceritinib, individual patients 5-14 (glioblastoma), 450 mg/day with food): 35.9 L/h and 39.8 L/h and 34.1 L/h and 34.7 L/h and 40.8 L/h and 37.8 L/h and 50.1 L/h
- Css,max [4, 13]: 0.019 µmol/L
- Tss,max [4, 13]: 9.3 h
- Css,max [4, 14]: 0.015 µmol/L
- Tss,max [4, 14]: 7.0 h
- CSF concentration ([5]; individual patient 14, 23–25 h after 10th dose, 450 mg/day): 0.015 µM
- CSF concentration ([5]; individual patients 7, 13, 6–8 h after 10th dose, 450 mg/day): 0.003 µM and 0.015 µM
- CSF concentration [5, 15]: 0.022 µM
- CSF concentration [5, 16]: 0.012 µM
- Total drug tumor conc. EN [5, 17]: 17.770 nmol/mg and 28.484 nmol/mg and 58.893 nmol/mg
- Unbound drug tumor conc. EN [5, 17]: 0.001 nmol/mg and 0.043 nmol/mg and 0.018 nmol/mg
- Total drug tumor conc. EN [5, 18]: 18.340 nmol/mg and 43.715 nmol/mg
- Unbound drug tumor conc. EN [5, 18]: 0.055 nmol/mg and 0.063 nmol/mg
- Total drug tumor conc. EN [5, 15]: 46.954 nmol/mg
- Unbound drug tumor conc. EN [5, 15]: 0.117 nmol/mg
- Total drug tumor conc. EN [5, 16]: 36.100 nmol/mg
- Unbound drug tumor conc. EN [5, 16]: 0.048 nmol/mg
- unbound concentration in enhancing tumor ([5]; median): 0.048 µmol/L
- unbound concentration in nonenhancing tumor ([5]; median): 6 nM
- Total drug tumor conc. NE [5, 19]: 36.351 nmol/mg and 1.259 nmol/mg
- Unbound drug tumor conc. NE [5, 19]: 0.017 nmol/mg and BLQ
- Total drug tumor conc. NE [5, 15]: 9.674 nmol/mg
- Unbound drug tumor conc. NE [5, 15]: 0.008 nmol/mg
- Total drug tumor conc. NE [5, 16]: 2.771 nmol/mg
- Unbound drug tumor conc. NE [5, 16]: 0.006 nmol/mg
- fraction unbound in human plasma (human plasma proteins): 1.4% and 0.6%–2.6%
- maximally tolerated dose (MTD) [6]: 750 mg
- IC50 (IGF1R): 8 nM
- disease control rate (DCR), intracranial [7]: High disease control rate
- IC50 (FAK): 30 nM
